1 compound from ChEMBL document CHEMBL1124663, “Design, synthesis, antineoplastic activity, and chemical properties of bis(carbamate) derivatives of 4,5-bis(hydroxymethyl)imidazole” (J Med Chem, 1989) can be followed below.

For data set [1], the system named is Mus musculus. Description: Ability of 25 mg/kg of compound to kill M5076 tumor cells in mice is expressed as the log of the tumor cell population at the onset of treatment minus the log of the tumor cell population at the end of treatment. It is filed as functional. The method, boiled down: (§1)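 M5076 sarcoma, 10^6 cells ip on day 0 in B6C3F1 mice. Drug given ip as a fresh saline suspension every fourth day (days 1, 5, 9, 13). % T/C is median survival of treated versus control mice, counting long-term survivors. Cures are 60-day survivors. Log cell kill is derived from this.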

Data set [2] has as its system Mus musculus. Description: The percent of the median survival time of test mice compared to control mice is % T/C. It is determined for mice administered with 25 mg/kg compound on day 0 for LOX 1 tumor cells. Type of data set: functional. The settings on record: route intraperitoneal.
In data set [3] the test system is Mus musculus. Description: Toxicity day evaluation was carried out on day 5 for animal dosed with 6.25 mg/kg compound; 5/6. Type of data set: organism-based. Details: dose 6.25 mg/kg. The note with it: in vivo.
Data set [4] concerns Mus musculus. Description: The toxicity day was evaluated on […] for MX-1 tumor cells of test animals dosed with 200 mg/kg of compound; 1/6. Type of data set: functional. The procedure, abridged: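 Human MX-1 mammary xenograft, a 1 mm3 (0.5 mg) tumor fragment implanted under the renal capsule of NCR-nu mice on day 0. Drug given ip as a fresh saline suspension on days 1, 5 and 9. Tumor size is assessed on day 11. A negative % T/C is percent shrinkage relative to the initial implant. Survivors in the toxicity group are […].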

Data set [5] has as its system Mus musculus. Description: Body weight difference (BWD) of test animals administered with 100 mg/kg compound is determined on day 5 for P388 tumor cells. Type of data set: functional. The method, boiled down:
(§2)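 P388 leukaemia: about 10^6 cells in ascitic fluid inoculated ip on day 0 (CD2F1 mice). Compound given ip in normal saline as a freshly prepared solution or suspension, once daily on days 1–5. Treated-minus-control body weight difference in g, taken as day 5 minus day 1 weight. Groups of six.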

Data set [6] deals with Mus musculus. The data set is described as follows: Body Weight Difference (BWD) of test animals administered with 12.5 mg/kg compound is determined on day 5 for P388 tumor cells. Type of data set: functional. The procedure, abridged: as §2
Data set [7] deals with Mus musculus. Description: Ability of 200 mg/kg of compound to kill M5076 tumor cells in mice is expressed as the log of the tumor cell population at the onset of treatment minus the log of the tumor cell population at the end of treatment. It is filed as functional. The method, boiled down:
as §1

For the compound `CNC(=O)OCc1nc(SC)n(C)c1COC(=O)NC`, the KE with Mus musculus [1] was -1.51; in the data set with Mus musculus [7], 0.98. Further, in the data set with Mus musculus [2], the T/C is 219%. Also, the “Survivors / animals tested” value in the data set on Mus musculus [3] was found to be 5; with Mus musculus [4], 1. For the same compound, the BWD was -4.1 g in the data set on Mus musculus [5] and -1.2 g in the data set with Mus musculus [6].

As a reminder, the T/C is the ratio of treated to control.
